Results as given in ChEMBL document CHEMBL3286225, “Novel carboline derivatives as potent antifungal lead compounds: design, synthesis, and biological evaluation” (ACS Med Chem Lett, 2014).
Values after ≈ are worked out from the molar mass of the structure shown. Active and inactive are the calls of the source. The rule behind the calls is not given here.

Columns and labels:
[1] = system: Candida albicans; assay: Antifungal activity against fluconazole-resistant Candida albicans 07109 after 24 hrs by serial dilution method; assay type: functional; conditions: Candida albicans, 07109, 24 h
[2] = system: Candida albicans; assay: Antifungal activity against fluconazole-resistant Candida albicans 805 after 24 hrs by serial dilution method in presence of fluconazole; assay type: functional
Summary of the method: (§1)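 Tested in combination with fluconazole against each fluconazole-resistant C. albicans strain. Interaction was scored by fractional inhibitory concentration index (FICI): synergy at FICI ≤ 0.5, indifference at 0.5 < FICI ≤ 4, antagonism at FICI > 4.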

[3] = system: Candida albicans; assay: Antifungal activity against fluconazole-sensitive Candida albicans SC5314 assessed as necrosis at 8 ug/ml after 8 hrs by TEM analysis; assay type: functional, organism-based
Summary of the method: (§2)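 Transmission electron microscopy of C. albicans SC5314 cells exposed to 8 μg/mL for 8 h. Untreated cells and cells given fluconazole 8 μg/mL for 8 h served as controls. Cell wall layers, cytoplasmic density and vacuole shape were compared by eye.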

[4] = system: Candida albicans; assay: Fungicidal activity against fluconazole-sensitive Candida albicans SC5314 after 12 to 48 hrs; assay type: functional, organism-based
Summary of the method: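 Time-kill assay starting from 10^5 CFU/mL C. albicans SC5314. Test concentrations ranged from 2–32 μg/mL. Untreated and fluconazole 32 μg/mL controls were included. Viable counts (CFU/mL) were taken at 0, 12, 24 and 48 h of incubation.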

[5] = target: CYP2C19 (Homo sapiens, UniProt P33261); assay: Inhibition of CYP2C19 in human liver microsomes assessed as S-mephenytoin conversion to 4'-hydroxy mephenytoin at 25 uM preincubated for 10 mins followed by NADPH addition measured after 15 mins by LC-MS/MS analysis relative to control; assay type: ADME; conditions: probe S-mephenytoin
[6] = system: Trichophyton rubrum; assay: Antifungal activity against Trichophyton rubrum Cmccftla after 7 days by serial dilution method; assay type: functional; conditions: 168 h
[7] = target: T1, Cytochrome P450 3A4 (Homo sapiens, UniProt P08684); assay: Inhibition of CYP3A4 in human liver microsomes assessed as midazolam conversion to 1'-hydroxy midazolam preincubated for 10 mins followed by NADPH addition measured after 15 mins by LC-MS/MS analysis; assay type: ADME
[8] = target: T1, Cytochrome P450 3A4; assay: Inhibition of CYP3A4 in human liver microsomes assessed as testosterone conversion to 6-hydroxy testosterone preincubated for 10 mins followed by NADPH addition measured after 15 mins by LC-MS/MS analysis; assay type: ADME
[9] = system: Candida albicans; assay: Inhibition of biofilm formation of fluconazole-resistant Candida albicans 103 at 32 ug/ml after 48 hrs by XTT assay; assay type: functional; conditions: Candida albicans, 103, 48 h
Summary of the method: (§3)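 Biofilm formation by C. albicans SC5314 or 103 in presence of 2–64 μg/mL drug (fluconazole 64 μg/mL reference); quantified by XTT reduction as % of blank control; mean ± standard deviation of three independent experiments, ANOVA and Student t test.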

[10] = target: T2, CYP3A4 (Homo sapiens, UniProt P08684); assay: Inhibition of CYP3A4 in human liver microsomes assessed as midazolam conversion to 1'-hydroxy midazolam at 25 uM preincubated for 10 mins followed by NADPH addition measured after 15 mins by LC-MS/MS analysis relative to control; assay type: ADME; conditions: probe midazolam
[11] = system: Candida albicans; assay: Antifungal activity against fluconazole-resistant Candida albicans 103 after 24 hrs by serial dilution method in presence of fluconazole; assay type: functional; summary of the method: as §1
[12] = target: T2, CYP3A4; assay: Inhibition of CYP3A4 in human liver microsomes assessed as testosterone conversion to 6-hydroxy testosterone at 2.5 uM preincubated for 10 mins followed by NADPH addition measured after 15 mins by LC-MS/MS analysis relative to control; assay type: ADME; conditions: probe testosterone
[13] = system: Candida tropicalis; assay: Antifungal activity against Candida tropicalis after 7 days by serial dilution method; assay type: functional; conditions: 168 h
[14] = target: Cytochrome P450 2C9 (Homo sapiens, UniProt P11712); assay: Inhibition of CYP2C9 in human liver microsomes assessed as tolbutamide conversion to 4-hydroxy tolbutamide preincubated for 10 mins followed by NADPH addition measured after 15 mins by LC-MS/MS analysis; assay type: ADME
[15] = target: T2, CYP3A4; assay: Inhibition of CYP3A4 in human liver microsomes assessed as midazolam conversion to 1'-hydroxy midazolam at 2.5 uM preincubated for 10 mins followed by NADPH addition measured after 15 mins by LC-MS/MS analysis relative to control; assay type: ADME; conditions: probe midazolam
[16] = system: Candida albicans; assay: Antifungal activity against fluconazole-sensitive Candida albicans SC5314 assessed as reduction in cytoplasmic density at 8 ug/ml after 8 hrs by TEM analysis; assay type: functional, organism-based; summary of the method: as §2
[17] = system: Candida albicans; assay: Antifungal activity against fluconazole-sensitive Candida albicans SC5314 after 24 hrs by serial dilution method; assay type: functional; conditions: SC5314, 24 h
[18] = system: Candida albicans; assay: Inhibition of hyphal growth of fluconazole-sensitive Candida albicans SC5314 assessed as appearance of unicellular budding yeast form at 4 to 8 ug/ml after 16 hrs by light microscopic analysis; assay type: functional, organism-based
Summary of the method: (§4)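 C. albicans SC5314 was grown in RPMI 1640 at 37 °C for 16 h, without compound or with 2–8 μg/mL. A fluconazole 8 μg/mL control was included. Cell morphology (hyphae, pseudohyphae, budding yeast) was then scored by microscopy.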

[19] = system: Candida albicans; assay: Antifungal activity against fluconazole-sensitive Candida albicans SC5314 assessed as change in ergosterol composition at 8 ug/ml after 24 hrs by GC-MS analysis (reference value: 90%); assay type: functional
Summary of the method: (§5)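 C. albicans SC5314 exposed to 8 μg/mL for 24 h, sterols analysed by GC-MS with cholesterol internal standard; each sterol expressed as % of total sterol fraction versus no-drug control; average of three independent experiments.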

[20] = system: Candida albicans; assay: Antifungal activity against fluconazole-sensitive Candida albicans SC5314 assessed as change in eburicol composition at 8 ug/ml after 24 hrs by GC-MS analysis relative to control; assay type: functional; summary of the method: as §5
[21] = system: Candida albicans; assay: Antifungal activity against fluconazole-resistant Candida albicans 100 after 24 hrs by serial dilution method; assay type: functional; conditions: Candida albicans, 100, 24 h
[22] = system: Pichia kudriavzevii; assay: Antifungal activity against Candida krusei 0710397 after 7 days by serial dilution method; assay type: functional; conditions: Pichia kudriavzevii, 0710397, 168 h
[23] = system: Candida albicans; assay: Antifungal activity against fluconazole-resistant Candida albicans 100 after 24 hrs by serial dilution method in presence of fluconazole; assay type: functional; summary of the method: as §1
[24] = system: Candida albicans; assay: Antifungal activity against fluconazole-sensitive Candida albicans SC5314 assessed as abnormal vacuole shape at 8 ug/ml after 8 hrs by TEM analysis; assay type: functional, organism-based; summary of the method: as §2
[25] = system: Candida albicans; assay: Inhibition of biofilm formation of fluconazole-resistant Candida albicans 103 after 48 hrs by XTT assay; assay type: functional, organism-based; summary of the method: as §3
[26] = target: T3, CYP2C9 (Homo sapiens, UniProt P11712); assay: Inhibition of CYP2C9 in human liver microsomes assessed as tolbutamide conversion to 4-hydroxy tolbutamide at 25 uM preincubated for 10 mins followed by NADPH addition measured after 15 mins by LC-MS/MS analysis relative to control; assay type: ADME; conditions: probe tolbutamide
[27] = system: Candida albicans; assay: Inhibition of hyphal growth of fluconazole-sensitive Candida albicans SC5314 assessed as appearance of pseudohyphal form at 2 ug/ml after 16 hrs by light microscopic analysis; assay type: functional, organism-based; summary of the method: as §4
[28] = target: T3, CYP2C9; assay: Inhibition of CYP2C9 in human liver microsomes assessed as tolbutamide conversion to 4-hydroxy tolbutamide at 2.5 uM preincubated for 10 mins followed by NADPH addition measured after 15 mins by LC-MS/MS analysis relative to control; assay type: ADME; conditions: probe tolbutamide
[29] = system: Candida albicans; assay: Antifungal activity against fluconazole-sensitive Candida albicans SC5314 assessed as change in lanosterol composition at 8 ug/ml after 24 hrs by GC-MS analysis (reference value: 1.5%); assay type: functional; summary of the method: as §5

T2 sequence (P08684 whole entry): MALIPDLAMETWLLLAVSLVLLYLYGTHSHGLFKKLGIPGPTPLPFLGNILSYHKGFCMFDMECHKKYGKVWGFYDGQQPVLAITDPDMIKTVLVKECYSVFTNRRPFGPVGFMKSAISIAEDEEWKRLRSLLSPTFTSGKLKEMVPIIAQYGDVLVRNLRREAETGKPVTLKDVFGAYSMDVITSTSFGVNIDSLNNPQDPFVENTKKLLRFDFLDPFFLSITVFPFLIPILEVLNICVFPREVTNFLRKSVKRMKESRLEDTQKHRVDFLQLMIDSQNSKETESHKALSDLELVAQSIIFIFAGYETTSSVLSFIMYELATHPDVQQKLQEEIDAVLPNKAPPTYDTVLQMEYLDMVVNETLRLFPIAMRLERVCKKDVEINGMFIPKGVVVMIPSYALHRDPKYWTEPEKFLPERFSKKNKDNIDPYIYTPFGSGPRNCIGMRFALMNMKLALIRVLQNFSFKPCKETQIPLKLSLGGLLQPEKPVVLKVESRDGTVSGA
T3 sequence (P11712 whole entry): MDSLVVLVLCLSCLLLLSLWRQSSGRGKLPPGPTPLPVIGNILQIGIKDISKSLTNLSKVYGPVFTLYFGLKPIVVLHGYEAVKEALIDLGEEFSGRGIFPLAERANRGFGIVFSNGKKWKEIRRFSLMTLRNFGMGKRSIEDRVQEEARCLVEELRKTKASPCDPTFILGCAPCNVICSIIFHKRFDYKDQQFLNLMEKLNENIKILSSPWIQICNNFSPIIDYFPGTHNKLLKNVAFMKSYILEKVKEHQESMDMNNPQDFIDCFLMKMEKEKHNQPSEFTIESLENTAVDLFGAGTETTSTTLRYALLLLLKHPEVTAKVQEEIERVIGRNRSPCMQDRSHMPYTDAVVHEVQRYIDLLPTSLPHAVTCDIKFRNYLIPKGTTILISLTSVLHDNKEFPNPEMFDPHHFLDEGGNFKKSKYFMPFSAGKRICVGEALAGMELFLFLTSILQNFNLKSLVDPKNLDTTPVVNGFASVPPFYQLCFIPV
T1 sequence (P08684 whole entry): as the sequence (P08684 whole entry) above
Sequence of CYP2C19 (P33261 whole entry): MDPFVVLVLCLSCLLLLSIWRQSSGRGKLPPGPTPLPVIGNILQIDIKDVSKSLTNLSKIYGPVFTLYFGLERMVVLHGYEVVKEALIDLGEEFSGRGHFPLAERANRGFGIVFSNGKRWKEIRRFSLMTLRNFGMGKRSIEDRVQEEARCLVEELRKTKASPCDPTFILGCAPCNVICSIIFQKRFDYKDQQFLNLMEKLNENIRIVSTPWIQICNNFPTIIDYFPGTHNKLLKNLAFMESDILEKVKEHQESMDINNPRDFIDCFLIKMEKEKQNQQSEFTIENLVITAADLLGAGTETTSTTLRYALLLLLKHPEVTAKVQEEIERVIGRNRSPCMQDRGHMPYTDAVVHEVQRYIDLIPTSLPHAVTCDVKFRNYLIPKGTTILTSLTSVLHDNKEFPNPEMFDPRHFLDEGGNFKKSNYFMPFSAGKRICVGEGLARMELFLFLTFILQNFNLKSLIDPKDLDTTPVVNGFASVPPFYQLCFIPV
Sequence of Cytochrome P450 2C9 (P11712 whole entry): as the sequence (P11712 whole entry) above

Fc1ccc2c(c1)c1c(n2CCCOc2ccc(Cl)cc2)CCNC1
MIC80 [1]: 4 µg/mL (≈ 11.1 µM) | fractional inhibitory concentration index (FICI) [2]: 0.252 | Activity [3]: Active | Activity [4]: Dose-dependent effect | inhibition at 0.25 h, 25 µM [5]: 33% | MIC80 [6]: 2 µg/mL (≈ 5.57 µM) | IC50 [7]: 50 µM | IC50 [8]: 25 µM | inhibition at 32 µg/mL [9]: > 75% | inhibition at 0.25 h, 25 µM [10]: 50% | fractional inhibitory concentration index (FICI) [11]: 0.252 | inhibition at 0.25 h, 2.5 µM [12]: -10% | MIC80 [13]: 4 µg/mL (≈ 11.1 µM) | IC50 [14]: > 25 µM | inhibition at 0.25 h, 2.5 µM [15]: -10% | Activity [16]: Active | MIC80 [17]: 2 µg/mL (≈ 5.57 µM) | growth inhibition (GI) [18]: Active | Activity [19]: 40.2% | Activity [20]: 12.4% | MIC80 [21]: 4 µg/mL (≈ 11.1 µM) | MIC80 [22]: 4 µg/mL (≈ 11.1 µM) | fractional inhibitory concentration index (FICI) [23]: 0.252 | Activity [24]: Active | inhibition [25]: Dose-dependent effect | inhibition at 0.25 h, 25 µM [26]: 36% | growth inhibition (GI) [27]: Active | inhibition at 0.25 h, 2.5 µM [28]: 8% | Activity [29]: 12.2%
